pIC50: −log10 of the molar value.
Each compound was assayed on E. coli BW25113 growth inhibition, OD615 (assay: growth inhibition of wild-type E. coli BW25113 pool, dose response, OD615 (AID 635;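 note: growth measured after 20 h with compound at 37 °C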)). Conditions: pooled mutant strains.
In short: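 Material: Keio BW25113 knockout pool, 1,275 strains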

| SMILES | pIC50 |
| --- | --- |
| Oc1c(CN2CCCCC2)cc(Br)c2cccnc12 | 4.43 |
| O=c1ccsn1Cc1ccccc1 | 4.46 |
| NC1C2CN(c3nc4c(cc3F)c(=O)c(C(=O)O)cn4-c3ccc(F)cc3F)CC12 (centres undefined) | 8.22 |
| COc1c(N2CCNC(C)C2)c(F)cc2c(=O)c(C(=O)O)cn(C3CC3)c12 (centres undefined) | > 6.71 |
| CN(C)[C@@H]1C(=O)C(C(N)=O)=C(O)[C@@]2(O)C(=O)C3=C(O)c4c(O)ccc(Cl)c4[C@@H](O)[C@H]3C[C@@H]12 | 6.24 |
| CCC(=O)N1CCN(c2cc3c(cc2F)c(=O)c(C(=O)O)cn3CC)CC1 | 5.40 |
| COc1ccc(OCC(O)CNc2ccc(Br)cc2)cc1 (centres undefined) | 3.99 |
| CCCCNc1cc(C)nc(NCc2ccccc2)n1 | 4.01 |
| c1ccc(-c2cccc(-c3ccccn3)n2)nc1 | 4.38 |
| CN1CCN(c2c(F)cc3c(=O)c(C(=O)O)cn4c3c2SCC4)CC1 | 5.95 |
| CCCCOc1ccc(NC2=NC3(CCCCC3)N=C(N)N2)cc1 | 4.39 |
| CCn1cc(C(=O)O)c(=O)c2cc(F)c(N3CCN(C(=O)Nc4ccccc4)CC3)cc21 | 5.39 |
| CC(=O)c1c(C)n([O-])c2ccccc2[n+]1=O | 4.31 |
| COc1cc(Cc2cnc(N)nc2N)cc(OC)c1OC | 6.23 |
| CO[C@@]1(NC(=O)Cc2cccs2)C(=O)N2C(C(=O)O)=C(COC(N)=O)CS[C@@H]21 | 5.01 |
| CCn1cc(C(=O)NCc2ccc3c(c2)OCO3)c(=O)c2cc(F)c(N3CCN(C)CC3)cc21 | 4.54 |
| O=S1(=O)Nc2c(ccc3cccnc23)-c2ccccc21 | 4.69 |
| C=CCNc1ncnc2c1[nH]c1ccc(C)cc12 | 4.38 |
| CC(=O)OCC1=C(C(=O)O)N2C(=O)[C@@H](NC(=O)Cc3cccs3)[C@H]2SC1 | 4.98 |

— PubChem BioAssay AID635 (SRMLSC, 2007)
